Measurements: paper PMC3144551 (Science signaling, 2011)
Entries after “also recorded” stand apart in the source; their conditions may differ.

Key:
MrgprA3 = experiment: Calcium imaging of MrgprA3-expressing CHO cells; format: cell-based, mouse; conditions: chloroquine 100 µM; n = 155 cells
Summary of the method: (§1)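 Each receptor was transfected individually into CHO cells. Cells were loaded with fura-2 acetoxymethyl ester for 45 min at 37°C, washed, and imaged at 340- and 380-nm excitation to detect intracellular free Ca2+. There were at least three independent experiments, with at least 100 cells analysed each time.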

[1] = tested on: WT DRG neurons electroporated with siRNA; experiment: Calcium imaging of WT DRG neurons electroporated with siRNA; format: cell-based, mouse; conditions: CQ 1 mM
MrgprC11 [2] = target: T1, MrgprC11 (Mus musculus, UniProt Q8CIP3); experiment: Calcium imaging of MrgprC11-expressing CHO cells; format: cell-based; conditions: for activation of MrgprC11 (calcium response): MrgprC11-expressing CHO cells, concentration not given
T1 sequence (Q8CIP3 1-322): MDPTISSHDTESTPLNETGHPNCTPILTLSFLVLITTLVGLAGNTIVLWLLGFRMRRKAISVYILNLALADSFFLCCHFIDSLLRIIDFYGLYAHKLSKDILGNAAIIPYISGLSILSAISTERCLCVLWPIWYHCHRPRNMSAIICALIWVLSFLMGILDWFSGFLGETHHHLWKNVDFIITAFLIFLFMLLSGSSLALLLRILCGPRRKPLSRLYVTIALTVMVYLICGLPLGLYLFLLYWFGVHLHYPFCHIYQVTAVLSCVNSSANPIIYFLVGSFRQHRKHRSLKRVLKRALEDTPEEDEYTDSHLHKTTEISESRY

human subjects = conditions: ref [5], cited from earlier work
human MrgprX4 = experiment: Calcium imaging of MrgprX4-expressing CHO cells; format: cell-based; conditions: Ca^2+ imaging, fig. S4
Summary of the method: as §1

human MrgprX3 = experiment: Calcium imaging of MrgprX3-expressing CHO cells; format: cell-based; conditions: Ca^2+ imaging, fig. S4
Summary of the method: as §1

human MrgprX1 = experiment: Calcium imaging of MrgprX1-expressing CHO cells; format: cell-based; conditions: Ca^2+ imaging, fig. S4
Summary of the method: as §1

human MrgprX2 = experiment: Calcium imaging of MrgprX2-expressing CHO cells; format: cell-based; conditions: Ca^2+ imaging, fig. S4
Summary of the method: as §1

MrgprC11 [3] = target: T1, MrgprC11; conditions: ref [8], [11]; cited from earlier work
DRG neurons = experiment: Whole-cell current-clamp recording of cultured DRG neurons; format: cell-based, mouse; conditions: n = 6; perfused with 1 mM SLIGRL or BAM(8–22) for 20 s, pH 7.38, room temperature (~25°C)
mice [4] = conditions: cited from earlier work
MrgprC11 [5] = target: T1, MrgprC11; experiment: Calcium imaging of Mrgpr-clusterΔ^−/− DRG neurons electroporated with MrgprC11; format: cell-based; conditions: MrgprC11-expressing Mrgpr-clusterΔ^−/− neurons, n = 66; BAM(8–22) 2 µM
mouse hindpaws = experiment: Thermal hyperalgesia, paw withdrawal latency to radiant heat; format: in vivo; conditions: trypsin 100 ng, 10 µl, intraplantar; WT n = 7, Mrgpr-clusterΔ^−/− n = 8, PAR2^−/− n = 10
mice [6] = experiment: Scratching behavior after injection into the nape of the neck; format: in vivo, mouse; conditions: trypsin 200 µg, 50 µl, PAR2^−/− n = 6 vs WT n = 6
Summary of the method: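 Male mice aged 2 to 3 months (20 to 30 g) were backcrossed to C57BL/6 for at least 10 generations and scored blind to genotype. A scratching bout was continuous hindpaw scratching directed at the injection site. Bouts were counted in 5-min intervals over a 30-min observation period after injection.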

Compound: CCN(CC)CCCC(C)Nc1ccnc2cc(Cl)ccc12 (stereo not shown) [chloroquine]
- calcium response, MrgprA3-expressing CHO cells (MrgprA3): could be activated by chloroquine; also recorded: responded
- chloroquine sensitivity ([1]; WT DRG neurons + MrgprA3 siRNA): abolished the chloroquine response
- chloroquine sensitivity ([1]; WT DRG neurons + MrgprA3 siRNA, listed as CQ): completely abolished CQ sensitivity
- chloroquine sensitivity ([1]; WT DRG neurons + MrgprC11 siRNA, n = 7 CQ-sensitive neurons): still sensitive

Compound: LRGILS-NH2
- activation of MrgprC11 (calcium response) (MrgprC11 [2]): None of these derivatives induced significant calcium responses in cells

Compound: SLIGKV
- itch in human subjects (human subjects; intracutaneous injection, low millimolar range): provokes itch in human subjects
- calcium response, MrgprX4-expressing CHO cells (human MrgprX4): insensitive to the peptide
- calcium response, MrgprX3-expressing CHO cells (human MrgprX3): insensitive to the peptide
- calcium response, MrgprX1-expressing CHO cells (human MrgprX1): insensitive to the peptide
- calcium response, MrgprX2-expressing CHO cells (human MrgprX2): exhibited a response

Compound: SLIGRL [SLIGRL without amidation (−NH2)]
- activation of MrgprC11 (calcium response) (MrgprC11 [2]): None of these derivatives induced significant calcium responses in cells

Compound: bovine adrenal medulla peptide [BAM(8–22)]
- agonism at MrgprC11 (MrgprC11 [3]): specific agonist for MrgprC11
- action potentials evoked in SLIGRL-sensitive WT DRG neurons (DRG neurons): All of them also generated action potentials
- evoked scratching in Mrgpr-clusterΔ^−/− mice (mice [4]; Mrgpr-clusterΔ^−/− mice, ref [8]): reduced
- Mrgpr-dependent scratching response (mice [4]; ref [8]): induces an Mrgpr-dependent scratching response
- calcium response, MrgprC11-expressing CHO cells (MrgprC11 [2]; BAM(8–22) 2 µM, n = 150 cells): responded
- increase in [Ca^2+]i (MrgprC11 [5]): showed increased [Ca^2+]i

Compound: trypsin
- itch in humans (human subjects; skin application, [6]): induces itch in humans
- trypsin-induced thermal hyperalgesia (paw withdrawal latency) (mouse hindpaws): comparable among wild-type, Mrgpr knockout, and PAR2 knockout mice; also recorded: comparable among the three groups
- scratching response to trypsin in mice (mice [4]; injection into nape of neck, ref [4]): induces a scratching response
- scratching behavior in mice (mice [4]; intradermal injection, ref [3], [4]): elicit scratching behavior in mice
- trypsin-induced scratching in PAR2^−/− mice (mice [6]): significantly stronger in PAR2^−/− mice; also recorded: scratched significantly more than did wild-type controls
